In the RNAGym collection of RNA variant scans (doi:10.1126/science.aae0568):
Fewer inactive variants are shown than the library holds.

B1: tRNA (parent)
chain: GUUCCGUUGGCGUAAUGGUAACGCGUCUCCCUCCUAAGGAGAAGACUGCGGGUUCGAGUCCCGUACGGAACG

Variants of: B1
Experiment: yeast fitness relative to wild type (ratio to wild type); higher = fitter; tRNA-Arg(CCU), competitive growth, 37 C, YPD
Summary of the method: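 The tRNA-Arg(CCU) gene variants were made by chemical synthesis with a 3% per-site mutation rate at 69 sites and inserted at the native genomic locus of Saccharomyces cerevisiae. After pooling, the strains were competed in YPD at 37°C for 24 hours in six parallel replicates. Gene amplicons from the start population and each end population were read by 100-nucleotide paired-end sequencing, and Darwinian fitness relative to wild type was taken from genotype frequency changes. Genotypes needed ≥ 100 starting reads, and estimates < 0.5 were set to 0.5.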

Variant | yeast fitness
GUACGGUUGGCGUAAUGGUAACGCGUCUCCCUCCUAAGGAGAAGACUGCGGGUUCGAGUCCCGUACCGAACG [U3A C5G G67C] | 1
GUUCCGUUGGCGUAAUGGUAACGCGUCUCCCUCCUAAGGGGAAGACUGCGGGUUCGAGUCCCGUACCGAACG [A40G G67C] | 0.956
GUUCUGUUGGCGUAAUGGUAACGCGUCUCCCUCCCUAAGAGAAGAAUGCGGGUCCGAGUCCCGUACGGAACG [C5U U35C A36U G38A C46A U54C] | 0.556
GUUCCGUUGGCGUAAUGGUAACGCGUCUCCCUCCCAAGGAGAAGACUGCGGCUUCGAGUCCCGUACGGAACG [U35C G52C] | ≤ 0.5
GUUCCGUUGGCGUAAUGGUAACGCGUCUCCCUGCUAAGGGGAAGACUGCGGGUUCGAGUCCCGUACGGAACG [C33G A40G] | 0.615
GUUCCGUUGGCGUAAUGGUAACGCGUCUUCCUCCUAAGGAGAAGACUGCCGGUUCGAGUACCGUACGGAACG [C29U G50C C60A] | ≤ 0.5
GUUCCGUUGGGGUAAUGGUCACGCGUCUCCCUCCUAAGGAGAAGGCUGCGGGUUCGAGUCCCGUACGGAUCG [C11G A20C A45G A70U] | ≤ 0.5
GUUCUGUUGGCGUAAUGGUAACGCGUCUUCCUCCUAAGGAGAAGACUGCGGGUUCGAGUCCCGUACGGUACG [C5U C29U A69U] | 0.72
GUUCCGCUGGCGUAAUGGUAACGCGUCUCCCUCCUAAGGUGUAGACUGCGGGUACGAGUCCCGGACGGAACG [U7C A40U A42U U54A U64G] | ≤ 0.5
GUUCCGUUGGUGUAAUGGUAACGCGUCUCGCUCCUAAGGUGAAGUCUGCGGGUUGGAGUCCCGUACGGAACG [C11U C30G A40U A45U C55G] | 0.604
GUUCAGUUGGCGUAAUGGUAACGCGUCUCCCUCCUAAGGAGAAGACUGCGGGUUAGAGUCCCGUACGGAACG [C5A C55A] | 0.655
GUUCCGUUGGCGUAAUGGUAAGGCGUCUCCCUCCUGAGGAGAAGACUGCGGGUUCGAGUCCCGUACGGAACG [C22G A36G] | 0.966
GUUCCGUUGGCGUAAUGGUACCGCGUCUCCCUCCUAAGGAGAAGUCAGCGGGAUCGAGUCCCGUACGGAACG [A21C A45U U47A U53A] | ≤ 0.5
GUUUCGUUGGGGUAAUGGUAAGGCGUCUCCCUCCUAAGGAGAAGACUGCGGGUUGGAGUCCCCUACGGAACG [C4U C11G C22G C55G G63C] | ≤ 0.5
GUUCCGUUGGCGUAAUGGUAACGCGUCUCCUUCCUAAGGAGAAGAAUGCGGGUUCGAGUCCCGUCCGGAACG [C31U C46A A65C] | 0.73
GUUCUGUUGGCGUAAUGGUAACGCGUCUCCUUCCUAAGGAGAAGACUGCGGGUUCGAGUCACGUACGGAACG [C5U C31U C61A] | 0.552
GUUCCGUUGGCGUAAUGGUAACGCGUCUCCCUCCUAAGGAAAAGACUGCGGGUUCGAGUCCCGUACGGAACG [G41A] | 1
GUUCCGUUGGCGUAAUGGUAACGCGUCUCCCUCCUAAGGAGUGGACUGCGGCUUCGAGUCCCGUACGGAACG [A42U A43G G52C] | ≤ 0.5
GUUGCGUUGGCGUAAUGGUUACGCGUCUCCCUCCUAAGGAGAAGACUGCGGGUUCGAGUCCCGUAUGGAACG [C4G A20U C66U] | ≤ 0.5

Variant | yeast fitness
GUUCCGUUGGCGUAAUGGUAACGCGUAUCCCUCGUAAAGAGAAGACUGCGGGUUCGAGUCCCCUACGGAACG [C27A C34G G38A G63C] | ≤ 0.5
GUUCCGCUGGCGUAACGGUAACGCGUCUUCCUCCUAAGGAGAAGACUGCGGGUUCGAGUCCCGUACGGAACG [U7C U16C C29U] | ≤ 0.5
GUUCCGAUGGCGUAAUAGUAACGCGUCUCCCCCCUAAGGAGAAGACUGCGGGUUCGAGUCCCGUACGGAACG [U7A G17A U32C] | ≤ 0.5
GUUCCGUUGACGUCAUGGUAACGCGUCUCCCUCCUAAGGAGAAGACUGCGGGUUCGAGUCCCGUACGGAACG [G10A A14C] | 0.539
GUUCCGUUGACGUAAUGGUAACGCGUCUCCCGCCUAAGGAGAAGACUGCGGGUUCGAGUCCCGUACGGAACG [G10A U32G] | ≤ 0.5
GUUCCGUUGGCGUAAUGGUAUCGCGUCUCCCUCCUAAGGGGAAGACUGCGGGUUCGAGUCCCGUACGGAACG [A21U A40G] | 0.633
GUUCCGUUGGAGUAAUGGUAACGCGUCUCCCUCCGAAGGAGAAGAAUGUGGGUUCGAGUUCCGUACGGAACG [C11A U35G C46A C49U C60U] | ≤ 0.5
GUUGCAUUGGCGUAAUGGUACCGCGUCUCCCUCCUAAGGAGAAGACUGCGGGUUCGAGUCCCGUACGGAACG [C4G G6A A21C] | 0.701
GUUCCGUUGGCGUAAUGGUAACGCGACUCCCUCCUAAGGAGAGGACUGCGCGUUCGAGUCCCGUACGGUACG [U26A A43G G51C A69U] | 0.566
GUUCCGUUGGCGUAAUGGUAACGCGUCUCCCUCCUAAGGUGAAGACUGCGGGUCCGAGUCCCGUACGGAUCG [A40U U54C A70U] | 0.695
GUUCCGUUGGCGUAAUGGUAACGCGUCUCCCUUCCAAGGAGAAGACUGCGGGUUCGAGUCUCGUACGGAACG [C33U U35C C61U] | 0.555
GUUGCGUUGGCGUAAUGGUAACGCGACUCCCUCCUAAGGAGAUGAGUGCGGGUUCGAGUCCCGUACGGAACG [C4G U26A A43U C46G] | 0.593
GUUCCGUUGGCGUAAAGGUACCGCGUCUCCCUCCUAAGGAGAAGACUGCGGGUUCGAGUCCCGUACGGAACG [U16A A21C] | 0.686
GUUCCGUUGGCGUAAUGGUAACGCGUCUCGCUCCUAAGGAGCAGACUGCGGGUUCAAGUCCCGUACGGAACG [C30G A42C G56A] | ≤ 0.5
GUUCCGUUGGCGUAAUGGUCACGCGUCUCCCUCCUAAGGAGAAGACUGCGGGUUCGAGUCUCGUACGGCCCG [A20C C61U A69C A70C] | ≤ 0.5
GUUCCGUUGGCGUAAUGGUAACGCGUCUCCAUCCUAAGGAGAAGACUGCGGGUUCGGGUCCCGUACGAAACG [C31A A57G G68A] | ≤ 0.5
GUUCCGUUGGCGUAAUGGUAACGCGUCUCCCUCCUAAGGAGAAGACUGCGGGUUAGAGUCCCGUACGAAACG [C55A G68A] | 0.674
GUUCCGUUGGCGUAUUGGUAACGCGUCUCCCUCCUAAGCAGAAGACUGCGGGUUCGAGUCCCGUACGGAACG [A15U G39C] | 0.597
